Source: paper PMC8463269 (Acta Pharmaceutica Sinica. B, 2021)
Read-outs that look alike come from different tables or passages of the source. Where a SMILES comes first, the peptide text is derived from it. Bridges are numbered along the chain shown (N, C = ends). [ ]: non-standard residue; d: D form. S5 = C=CCCC[C@](C)(N)C(=O)O

How the values were obtained:
[1] = Circular dichroism spectroscopy, α-helicity; format: physicochemical; details: CD, 0.3 mg/mL in 1×PBS pH 7.4, 25 °C, 190–260 nm, average of three readings
Summary of the method: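 Spectra were taken in a 1.0 mm path quartz cell with 1 nm bandwidth, 50 nm/min scan speed and 1 s response time. Peptide was also run in PBS with 50% trifluoroethanol. Spectra were converted to mean residue ellipticity (deg·cm²/dmol) versus wavelength.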

KRAS^G12C protein = KRAS^G12C protein (Homo sapiens, UniProt P01116, G12C); experiment: Bio-Layer Interferometry; format: binding
Summary of the method: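 The biotinylated protein was captured on SSA sensors in an Octet RED 96. Test peptides were run at various concentrations, and KD was calculated from the binding kinetics.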

[2] = Plasma stability in rat plasma; format: in vitro ADME, Sprague–Dawley rats; details: 1300 μg/mL, 0 min, HPLC
Summary of the method: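 Heparinised blood was drawn from the femoral artery of Sprague–Dawley rats and centrifuged at 4 °C, 4000 r/min for 10 min to give plasma. Plasma spiked with test peptide was incubated at 37 °C. Aliquots were precipitated in 3 volumes of methanol–acetonitrile (50:50), vortexed and centrifuged, and the supernatant was analysed by C18 RP-HPLC with a 0.1% TFA water/acetonitrile gradient.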

H358 cells [3] = experiment: Cell viability, CCK8 assay; format: cell-based; details: read-out: IC50, H358 cell viability, n = 3
Summary of the method: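 H358 cells in RPMI-1640 with 10% FBS were plated overnight, then incubated with diluted series of test peptide for 24 h, or 36, 48 and 72 h. CCK8 reagent was added for 1 h at 37 °C and absorbance read at 450 nm. Mean ± SD of three independent experiments.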

circular dichroism = details: PBS; pH 7.4; 25 °C; 0.3 mg/mL
caspase 3 = experiment: Western blot, caspase 3 expression in H358 cells; format: cell-based; details: H358 cells, 0, 5, 10, 20 μmol/L, 24 h
Summary of the method: (§1)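 H358 cells treated with test peptide for 24 h were lysed on ice for 1 h in buffer with phosphatase inhibitor cocktail and PMSF. Proteins were separated by SDS-PAGE and transferred to PVDF. Membranes were incubated with primary antibody at 4 °C overnight, then HRP goat anti-rabbit IgG for 100 min, and imaged by chemiluminescence. GAPDH was probed alongside.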

cyclin B1 = experiment: Western blot, cyclin B1 expression in H358 cells; format: cell-based; details: H358 cells, 0, 5, 10, 20 μmol/L, 24 h
Summary of the method: as §1

H358 cells [4] = experiment: Cell cycle analysis by flow cytometry; format: cell-based; details: 24-h treatment, highest concentration of the series, control 16.76%
BAX = experiment: Western blot, BAX expression in H358 cells; format: cell-based; details: H358 cells, 0, 5, 10, 20 μmol/L, 24 h
Summary of the method: as §1

H358 cells [5] = experiment: Annexin V-FITC apoptosis assay by flow cytometry; format: cell-based; details: 24 h, control 36.42%
BCL-2 = experiment: Western blot, BCL-2 expression in H358 cells; format: cell-based; details: H358 cells, 0, 5, 10, 20 μmol/L, 24 h
Summary of the method: as §1

trypsin = experiment: Enzymatic degradation by trypsin; format: in vitro ADME; details: 150 μg/mL peptide, 3 μg/mL trypsin, NH4HCO3 buffer, 37 °C, HPLC, n = 3
Summary of the method: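 Test peptide was digested with trypsin or chymotrypsin (peptide:enzyme weight ratio 50:1) in NH4HCO3 buffer at 37 °C. Samples were taken at 0, 30 min and 1, 2, 6, 12 and 24 h and quenched with 1% (v/v) formic acid. Analysis was by C18 RP-HPLC with a 0.1% TFA water/acetonitrile gradient (20→90% B over 30 min, 1 mL/min).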

[6] = tested on: cyclin-dependent kinase 1 (CDK1); experiment: Western blot, CDK1 expression in H358 cells; format: cell-based; details: H358 cells, 0, 5, 10, 20 μmol/L, 24 h
Summary of the method: as §1

[7] = target: hexahistidine-tagged recombinant human KRAS^G12C (human) (UniProt P01116); experiment: BLI

With `CC[C@H](C)[C@H](NC(=O)CNC(=O)[C@H](Cc1ccccc1)NC(=O)[C@H](Cc1ccccc1)NC(=O)[C@H](CCCNC(=N)N)NC(=O)[C@H](CCCNC(=N)N)NC(C)=O)C(=O)N[C@@]1(C)CCCC=CCCC[C@@](C)(C(=O)N[C@@H](CC(C)C)C(=O)N[C@@H](CCCCN)C(=O)N[C@H](C(=O)N[C@@H](CCC(=O)O)C(=O)N[C@@H](CCC(=O)O)C(=O)NCC(=O)N[C@@H](CC(N)=O)C(N)=O)[C@@H](C)O)NC(=O)[C@H](CC(N)=O)NC(=O)[C@H]([C@@H](C)O)NC(=O)[C@H](CC(C)C)NC1=O` [Peptide 1, reference compound] as the molecule, how does the “α-helicity in PBS” value [1] read?
The value was 16.20%.

What about the Kd (KRAS^G12C protein) of the same molecule?
Its Kd is 58.3 µM.

What about the kon (KRAS^G12C protein) of the same molecule?
Its kon is 14800 M⁻¹ s⁻¹.

What about the “plasma stability, characteristic peak in the chromatogram” value [2] of the same molecule?
The value was “No characteristic peaks were observed”.

And the IC50 (H358 cells [3]; CCK8, 24-h incubation)?
The IC50 was 21.2 µM.

Which results are given for `CC[C@H](C)[C@H](NC(=O)CNC(=O)[C@H](Cc1ccccc1)NC(=O)[C@H](Cc1ccccc1)NC(C)=O)C(=O)N[C@@]1(C)CCCC=CCCC[C@@](C)(C(=O)N[C@@H](CC(C)C)C(=O)N[C@@H](CCCCN)C(=O)N[C@H](C(=O)N[C@@H](CCC(=O)O)C(N)=O)[C@@H](C)O)NC(=O)[C@H](CC(N)=O)NC(=O)[C@H]([C@@H](C)O)NC(=O)[C@H](CC(C)C)NC1=O` [Peptide 2] (Ac-FFGI[S5]LTN[S5]LKTE-NH2; staple 5-9)?
Kd (KRAS^G12C protein): 21.7 µM; kon (KRAS^G12C protein): 43600 M⁻¹ s⁻¹

Which helicity (circular dichroism) does the source give for `CC[C@H](C)[C@H](NC(=O)CNC(=O)[C@H](Cc1ccccc1)NC(C)=O)C(=O)N[C@@]1(C)CCCC=CCCC[C@@](C)(C(=O)N[C@@H](CC(C)C)C(=O)N[C@@H](CCCCN)C(=O)N[C@H](C(N)=O)[C@@H](C)O)NC(=O)[C@H](CC(N)=O)NC(=O)[C@H]([C@@H](C)O)NC(=O)[C@H](CC(C)C)NC1=O` [Peptide 3] (Ac-FGI[S5]LTN[S5]LKT-NH2; staple 4-8) here?
Its helicity is 18.9%.

What about the “caspase 3 expression” value (caspase 3) of the same molecule?
Its value is “increased”.

What about the “cyclin B1 expression” value (cyclin B1) of the same molecule?
The value was “significantly downregulated”.

What about the “α-helicity in PBS” value [1] of the same molecule?
The value was 18.93%.

And the “percentage of cells in the G2/M” value (H358 cells [4])?
Its value is 49.79%.

What about the “pro-apoptotic BAX protein expression” value (BAX) of the same molecule?
Its value is “insignificant effect”.

And the kon (KRAS^G12C protein)?
The kon was 4600 M⁻¹ s⁻¹.

And the “proportion of apoptotic cells (Q2 + Q3)” value (H358 cells [5]; 2.5 μmol/L)?
The value was 56.63%.

And the “proportion of apoptotic cells (Q2 + Q3)” value (H358 cells [5]; 10 μmol/L)?
Its value is 61.40%.

And the “proportion of apoptotic cells (Q2 + Q3)” value (H358 cells [5]; 20 μmol/L)?
The value was 70.70%.

And the “anti-apoptotic BCL-2 protein expression” value (BCL-2)?
Its value is “obviously inhibited”.

And the “percentage of trypsin hydrolysate (g) of the peptide” value (trypsin; 12 h)?
The value was 78%.

What about the “percentage of trypsin hydrolysate (g) of the peptide” value (trypsin; 24 h) of the same molecule?
The value was 34%.

What about the IC50 (H358 cells [3]; CCK8, 24-h incubation) of the same molecule?
The IC50 was 15.7 µM.

And the IC50 (H358 cells [3]; CCK8, 36-h incubation)?
The IC50 was 7.55 µM.

What about the IC50 (H358 cells [3]; CCK8, 48-h incubation) of the same molecule?
The IC50 was 5.75 µM.

And the IC50 (H358 cells [3]; CCK8, 72-h incubation)?
The IC50 was 6.68 µM.

What about the CDK1 expression [6] of the same molecule?
The CDK1 expression was “significantly downregulated”.

For `CC[C@H](C)[C@H](NC(=O)CNC(C)=O)C(=O)N[C@@]1(C)CCCC=CCCC[C@@](C)(C(=O)N[C@@H](CC(C)C)C(=O)N[C@@H](CCCCN)C(N)=O)NC(=O)[C@H](CC(N)=O)NC(=O)[C@H]([C@@H](C)O)NC(=O)[C@H](CC(C)C)NC1=O` [Peptide 4] (Ac-GI[S5]LTN[S5]LK-NH2; staple 3-7), which Kd (KRAS^G12C protein) is on record?
Its Kd is 25 µM.

What about the kon (KRAS^G12C protein) of the same molecule?
The kon was 97.6 M⁻¹ s⁻¹.

For `CC[C@H](C)[C@H](NC(C)=O)C(=O)N[C@@]1(C)CCCC=CCCC[C@@](C)(C(=O)N[C@@H](CC(C)C)C(N)=O)NC(=O)[C@H](CC(N)=O)NC(=O)[C@H]([C@@H](C)O)NC(=O)[C@H](CC(C)C)NC1=O` [Peptide 5] (Ac-I[S5]LTN[S5]L-NH2; staple 2-6), which kon (KRAS^G12C protein) is on record?
Its kon is 3.12 M⁻¹ s⁻¹.

And the Kd (KRAS^G12C protein; BLI, dissociation rate constant)?
The Kd was 1.06 s⁻¹.

For `CC(=O)N[C@@]1(C)CCCC=CCCC[C@@](C)(C(N)=O)NC(=O)[C@H](CC(N)=O)NC(=O)[C@H]([C@@H](C)O)NC(=O)[C@H](CC(C)C)NC1=O` [Peptide 6] (Ac-[S5]LTN[S5]-NH2; staple 1-5), which kon (KRAS^G12C protein) is on record?
The kon was 3.22 M⁻¹ s⁻¹.

What does the source list for `CC[C@H](C)[C@H](NC(C)=O)C(=O)N[C@@]1(C)CCCC=CCCC[C@@](C)(C(=O)N[C@@H](CC(C)C)C(=O)N[C@@H](CCCCN)C(=O)N[C@H](C(N)=O)[C@@H](C)O)NC(=O)[C@H](CC(N)=O)NC(=O)[C@H]([C@@H](C)O)NC(=O)[C@H](CC(C)C)NC1=O` [Peptide 7] (Ac-I[S5]LTN[S5]LKT-NH2; staple 2-6)?
α-helicity in PBS [1]: 17.90%; Kd (KRAS^G12C protein): 87.2 µM; kon (KRAS^G12C protein): 64.7 M⁻¹ s⁻¹

Which Kd (KRAS^G12C protein) does the source give for `CC(=O)N[C@@]1(C)CCCC=CCCC[C@@](C)(C(=O)N[C@@H](CC(C)C)C(=O)N[C@@H](CCCCN)C(=O)N[C@H](C(N)=O)[C@@H](C)O)NC(=O)[C@H](CC(N)=O)NC(=O)[C@H]([C@@H](C)O)NC(=O)[C@H](CC(C)C)NC1=O` [Peptide 8] (Ac-[S5]LTN[S5]LKT-NH2; staple 1-5) here?
Its Kd is 29.1 µM.

What about the kon (KRAS^G12C protein) of the same molecule?
The kon was 1750 M⁻¹ s⁻¹.

For `CC[C@H](C)[C@H](NC(=O)CNC(=O)[C@H](Cc1ccccc1)NC(C)=O)C(=O)N[C@@]1(C)CCCC=CCCC[C@@](C)(C(=O)N[C@@H](CC(C)C)C(N)=O)NC(=O)[C@H](CC(N)=O)NC(=O)[C@H]([C@@H](C)O)NC(=O)[C@H](CC(C)C)NC1=O` [Peptide 9] (Ac-FGI[S5]LTN[S5]L-NH2; staple 4-8), which Kd (KRAS^G12C protein) is on record?
Its Kd is 64.9 µM.

What about the kon (KRAS^G12C protein) of the same molecule?
The kon was 1630 M⁻¹ s⁻¹.

With `CC[C@H](C)[C@H](NC(=O)CNC(=O)[C@H](Cc1ccccc1)NC(C)=O)C(=O)N[C@@]1(C)CCCC=CCCC[C@@](C)(C(N)=O)NC(=O)[C@H](CC(N)=O)NC(=O)[C@H]([C@@H](C)O)NC(=O)[C@H](CC(C)C)NC1=O` [Peptide 10] (Ac-FGI[S5]LTN[S5]-NH2; staple 4-8) as the molecule, how does the Kd (KRAS^G12C protein) read?
Its Kd is 131 µM.

What about the kon (KRAS^G12C protein) of the same molecule?
Its kon is 294 M⁻¹ s⁻¹.

Which koff [7] does the source give for SAH-SOS1A (peptide 1) here?
Its koff is 0.862 s⁻¹.
